Results on nine molecules are retold here after ChEMBL document CHEMBL1132256, “Structure-activity relationships for substituted bis(acridine-4-carboxamides): a new class of anticancer agents” (J Med Chem, 1999).

The subject of one assay is HCT-116. Briefly: inhibitory activity against colon HCT116 cell line. The assay is classed as functional. To be noted: Homo sapiens. The method, boiled down:
(§1)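 Tested in the NCI human cell line panel. GI50 = drug concentration (nM) giving growth inhibition to 50% of controls; values below 10 nM were taken as 10 nM in calculations.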

In assay [1] the test system is Jurkat. Briefly: Concentration required to inhibit 50% growth of human Jurkat cells. In kind it is functional, cell-based. The method, boiled down:
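Jurkat leukemia (JLC) cells seeded at 3.75 × 10^3 cells/well and exposed to drug for 4 days; growth measured by sulforhodamine assay. IC50 = drug concentration (nM) reducing cell number to 50% of control cultures. Independent assays in duplicate, coefficients of variation ca. 25%.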

In a further assay the test system is SK-OV-3. Put plainly: inhibitory activity against ovarian carcinoma SKOV3 cell line. In kind it is functional. Particulars: Homo sapiens. The method, boiled down:
as §1

The subject of assay [2] is Lewis lung carcinoma cell line. Put plainly: Inhibitory activity of tested against Murine Lewis lung carcinoma. In kind it is functional, cell-based. To be noted: Mus musculus. The method, boiled down: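 Lewis lung carcinoma (LLTC) cells at 10^3 cells/well, 4-day continuous drug exposure, growth read by sulforhodamine assay. IC50 (nM) = concentration giving 50% of control cell number. Duplicate independent assays, CV ca. 25%.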

A further assay concerns CAKI-1. Put plainly: inhibitory activity against renal tumor […] cell line. In kind it is functional. Particulars: Homo sapiens. The method, boiled down: as §1
The next assay concerns P388. Put plainly: Inhibitory activity against Murine […]. In kind it is functional, cell-based. To be noted: Mus musculus. The method, boiled down:
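Murine P388 leukemia cells seeded at 4.5 × 10^3 cells/well, cultured 3 days with drug; growth measured by [3H]TdR uptake. IC50 = drug concentration (nM) reducing cell number to 50% of controls. Independent assays in duplicate, CV ca. 25%.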

A further assay relates to HT-29. Briefly: inhibitory activity against colon HT-29 cell line. The assay is classed as functional. To be noted: Homo sapiens. The method, boiled down:
as §1

For another assay, the system named is NCI/ADR-RES. Briefly: inhibitory activity against multi drug resistant NCI/ADR cell line. The assay is classed as functional. Particulars: Homo sapiens. The method, boiled down:
as §1

The subject of another assay is MCF7. Put plainly: inhibitory activity against multi drug resistant MCF cell line. The assay is classed as functional. To be noted: Homo sapiens, in the assay text read “MCF7 cell line” for “multi drug resistant MCF cell line”. The method, boiled down:
as §1

Assay [3] relates to Jurkat. Put plainly: Ratio of inhibitory activity against doxorubicin resistant jurkat cells to inhibitory activity against wild type human jurkat cells. In kind it is functional. The method, boiled down: (§2)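 Wild-type Jurkat (JLC) and its amsacrine-resistant (JLA) or doxorubicin-resistant (JLD) sublines each seeded at 3.75 × 10^3 cells/well, 4 days with drug, sulforhodamine read-out. IC50 (nM) for 50% of control cell number; ratio = resistant-line IC50 divided by JLC IC50. Duplicate assays, CV ca. 25%.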

Assay [4] has as its system Jurkat. Put plainly: Ratio of inhibitory activity against amsacrine resistant jurkat cells to inhibitory activity against wild type human jurkat cells. The assay is classed as functional. The method, boiled down:
as §2

Each structure is given as a SMILES string.

As usually defined, the GI50 is the concentration at which growth is held to half of that of the control. Lower therefore signals greater sensitivity of the cells. For orientation: IC50 means the concentration needed to halve the response being measured. Low readings indicate greater potency, high ones weaker potency. As to `Cc1ccc2cc3ccccc3nc2c1C(=O)NCCCN(C)CCCNC(=O)c1c(C)ccc2cc3ccccc3nc12`, the GI50 with HCT-116 amounted to 446 nM; with SK-OV-3 it was 13000 nM; in the assay with CAKI-1, 6360 nM; in the assay on HT-29 it was 1430 nM; in the assay on NCI/ADR-RES it was 16000 nM; with MCF7 it was 3030 nM. The values for the IC50 (in the assay with Jurkat [1]; in [2]; with P388) were 1300 nM, 2400 nM and 3500 nM, respectively. Further, the Ratio in the assay with Jurkat [3] was determined as 1; in the assay with Jurkat [4] it was 0.9.
`Cc1cc(C(=O)NCCCN(C)CCCNC(=O)c2cc(C)cc3cc4ccccc4nc23)c2nc3ccccc3cc2c1`: the GI50 in the assay with HCT-116 was below 10 nM; with SK-OV-3 it was 460 nM; with CAKI-1 it was 247 nM; in the assay on HT-29, 265 nM; in the assay on NCI/ADR-RES it was 657 nM; in the assay with MCF7, 546 nM. Besides, the IC50 in the assay on Jurkat [1] was 255 nM; in assay [2] it was 67 nM; in the assay on P388, 220 nM. Moreover, the Ratio with Jurkat [3] is listed as 1.1; in the assay on Jurkat [4], 0.7.
In the case of `Cc1ccc(C(=O)NCCCN(C)CCCNC(=O)c2ccc(C)c3cc4ccccc4nc23)c2nc3ccccc3cc12`, the GI50 in the assay on HCT-116 was below 10 nM; in the assay with SK-OV-3, 1170 nM; with CAKI-1 it was 42 nM; in the assay on HT-29, below 10 nM; with NCI/ADR-RES, 77 nM; in the assay on MCF7 it was 54 nM. For the same molecule, the IC50 in the assay on Jurkat [1] worked out at 41 nM; in assay [2], 14 nM; in the assay on P388, 170 nM. For the same molecule, the figures for the Ratio in the assay with Jurkat [3] and in the assay on Jurkat [4] were 1 and 0.6, respectively.
Consider `CN(CCCNC(=O)c1cccc2cc3cccc(Br)c3nc12)CCCNC(=O)c1cccc2cc3cccc(Br)c3nc12`, for which the GI50 with HCT-116 is below 10 nM; with SK-OV-3 it was 166 nM; with CAKI-1 it was below 10 nM; in the assay on HT-29, below 10 nM; in the assay with NCI/ADR-RES it was 110 nM; in the assay with MCF7, 13 nM. Also, the IC50 in the assay with Jurkat [1] was 24 nM; in assay [2], 6 nM; in the assay with P388, 15 nM. For the same molecule, the values for the Ratio in the assay on Jurkat [3] and in the assay with Jurkat [4] were 0.9 and 0.4, respectively.
As to `CN(CCCNC(=O)c1cccc2cc3c(Cl)cccc3nc12)CCCNC(=O)c1cccc2cc3c(Cl)cccc3nc12`, the GI50 with HCT-116 was 216 nM; in the assay on SK-OV-3 it was 1070 nM; with CAKI-1, 450 nM; in the assay with HT-29, 120 nM; in the assay on NCI/ADR-RES, 624 nM; with MCF7 it was 614 nM. The IC50 with Jurkat [1] came to 238 nM; in assay [2], 123 nM; in the assay with P388 it was 750 nM. Moreover, the Ratio with Jurkat [3] came to 1.2; in the assay with Jurkat [4] it was 0.8.
Regarding `CN(CCCNC(=O)c1c(Cl)ccc2cc3ccccc3nc12)CCCNC(=O)c1c(Cl)ccc2cc3ccccc3nc12`, the GI50 in the assay with HCT-116 was 171 nM; in the assay on SK-OV-3 it was 8380 nM; in the assay with CAKI-1 it was 4580 nM; with HT-29, 727 nM; in the assay on NCI/ADR-RES it was 37000 nM; in the assay on MCF7, 488 nM. Further, the figures for the IC50 (in the assay with Jurkat [1]; in assay [2]; in the assay with P388) were 900 nM, 2980 nM and above 200000 nM, respectively. Besides, the Ratio with Jurkat [3] is 1.2; in the assay on Jurkat [4], 0.9.
Consider `Cc1ccc2nc3c(C(=O)NCCCN(C)CCCNC(=O)c4cccc5cc6cc(C)ccc6nc45)cccc3cc2c1`, for which the GI50 in the assay on HCT-116 worked out at 12 nM; with SK-OV-3 it was 1180 nM; in the assay on CAKI-1, 268 nM; in the assay with HT-29, 34 nM; in the assay with NCI/ADR-RES it was 480 nM; in the assay on MCF7, 190 nM. Further, the IC50 in the assay on Jurkat [1] stood at 275 nM; in assay [2] it was 73 nM; in the assay with P388, 270 nM. Moreover, the figures for the Ratio in the assay on Jurkat [3] and with Jurkat [4] were 1.1 and 0.9, respectively.
`Cc1ccc(C)c2nc3c(C(=O)NCCCN(C)CCCNC(=O)c4cccc5cc6c(C)ccc(C)c6nc45)cccc3cc12`: the GI50 in the assay on HCT-116 was below 10 nM; with SK-OV-3, 320 nM; with CAKI-1, below 10 nM; with HT-29 it was below 10 nM; in the assay with NCI/ADR-RES, 172 nM; in the assay on MCF7, below 10 nM. The figures for the IC50 (in the assay on Jurkat [1]; in [2]; in the assay with P388) were 11 nM, 3.2 nM and 24 nM, respectively. Besides, the Ratio with Jurkat [3] was determined as 0.7; with Jurkat [4], 0.4.
As for `CN(CCCNC(=O)c1cccc2cc3ccccc3nc12)CCCNC(=O)c1cccc2cc3ccccc3nc12`, the GI50 was below 10 nM in the assay on HCT-116; 8570 nM with SK-OV-3; 14 nM in the assay with CAKI-1; below 10 nM in the assay on HT-29; 408 nM in the assay with NCI/ADR-RES; 24 nM with MCF7. Further, the IC50 is 110 nM in the assay on Jurkat [1], 30 nM in assay [2] and 130 nM in the assay with P388. The values for the Ratio in the assay with Jurkat [3] and with Jurkat [4] were 0.8 and 0.7, respectively.
